Data set [1] in a line: melting temperature; fluorescence melt of hairpins on a sequencing array, two-state fit, raised by 9.35 °C to match UV melts. Particulars: sodium 0.088 M. The method in brief: (§1)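 On a sequenced MiSeq flow cell, library hairpins with annealed Cy3 and quencher oligos were imaged for Cy3 fluorescence in 2.5 °C steps up to 60 °C, in 50 mM Na-HEPES pH 8.0, 25 mM NaCl. Normalisation used pre-quench Cy3 and control constructs. Bootstrapped two-state fits gave melting temperature and folding enthalpy, combined by inverse variance across four replicates and with fitted temperatures raised by 9.35 °C to match UV melts.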

Data set [2] in a line: folding enthalpy; higher = less favourable; fluorescence melt of hairpins on a sequencing array, two-state fit. As to conditions: sodium 0.088 M. In a few lines:
as §1

In the case of GCGAACAGTCGC ((((....)))), the Tm in data set [1] turned out to be 42.1 °C. Besides, the folding enthalpy in data set [2] was -16.4 kcal/mol.
For GCTTTGCGAAAGCTAAGC ((((.((....)).)))) the same measures were 62.7 °C and -28.8 kcal/mol.
Taken in the same sequence, the figures for GAAAGTGGAAACGCTTTC (((((.(....).))))) were 44.2 °C and -27.6 kcal/mol.
In the case of GGAAACGGAAACGCTTCC ((((.((....)).)))), in data set [1], the Tm worked out at 43.4 °C. Moreover, the folding enthalpy in data set [2] is -34.1 kcal/mol.
Taken in the same sequence, the figures for GGCCGGCGAAAGCCTGCC (((.(((....))).))) were 65.2 °C and -29.7 kcal/mol.
For the sequence GATCTAACCTAGATC ((((((...)))))), the Tm in data set [1] was 38.1 °C. Also, the folding enthalpy in data set [2] was -29 kcal/mol.
Regarding GACAGACCGAAAGGTGTC (((..(((....)))))), in data set [1], the Tm was 44.3 °C. For the same sequence, the folding enthalpy in data set [2] is -19.5 kcal/mol.
For GGTGGTGGAAACACCATC (.(((((....))))).), the Tm in data set [1] amounted to 56.2 °C. In addition, the folding enthalpy in data set [2] is -26.2 kcal/mol.
Consider GTCAAGGAAACTTGAC ((((((....)))))), for which, in data set [1], the Tm is 53.5 °C. Moreover, in data set [2], the folding enthalpy was -29.6 kcal/mol.
For GCATTACCGAAAGGTTGC (((..(((....)))))) the same measures were 40 °C and -20.1 kcal/mol.
For GGGGTGGAAACACCCC ((((((....)))))), the Tm in data set [1] was 68.8 °C. Besides, in data set [2], the folding enthalpy is -38.9 kcal/mol.
For GGTAACGGAAACGTTGTC (..((((....))))..) the same measures were 31.6 °C and -16.8 kcal/mol.
Taken in the same sequence, the figures for GACCACGGAAACGTAGCC (.(.(((....))).).) were 23.6 °C and -9.48 kcal/mol.
For GCCTGTCGAAAGACCGGC (((.(((....))).))) the same measures were 55.8 °C and -39.5 kcal/mol.
As for GCAACCGAAAGGTAATGC ((((((....)))..))), the Tm in data set [1] is 38.6 °C. The folding enthalpy in data set [2] was -20.1 kcal/mol.
For GTCTACGGAAACGTAAAC ((.((((....)))).)) the same measures were 27.7 °C and -14.4 kcal/mol.
For GTTGCGGGAAACTGCGAC ((.((.(....).)).)) the same measures were 38 °C and -11 kcal/mol.
Taken in the same sequence, the figures for GTGTTGGGAAACCAATGC (..((((....))))..) were 38 °C and -25.2 kcal/mol.
For the sequence GAAGACGAAAGTCTTC ((((((....)))))), in data set [1], the Tm was 64.5 °C. The folding enthalpy in data set [2] was -37.7 kcal/mol.
As to GAACGCCGAAAGGCTTTC (((.(((....))).))), the Tm in data set [1] came out at 44.2 °C. The folding enthalpy in data set [2] is -17.9 kcal/mol.
For GACAGCGAAAGCTGGGTC ((((((....)))..))) the same measures were 62 °C and -12.4 kcal/mol.
On to GTATGGCGAAAGCCGTAC (((.(((....))).))), for which the Tm in data set [1] was determined as 56.9 °C. For the same sequence, the folding enthalpy in data set [2] was -25.9 kcal/mol.
For GAGGGCGGAAACGCCCCC (.(((((....))))).) the same measures were 45.8 °C and -5.82 kcal/mol.
Turning to GGACCCGCGAAAGCGTCC (((..(((....)))))), the Tm in data set [1] stood at 36.7 °C. In data set [2], the folding enthalpy is -12.4 kcal/mol.
Taken in the same sequence, the figures for GAGGACGAAAGTCTGCTC ((((((....)))..))) were 39.2 °C and -14.4 kcal/mol.
Consider GATCCTTGCAAGGATC ((((((....)))))), for which the Tm in data set [1] came to 55.4 °C. Further, in data set [2], the folding enthalpy was -41 kcal/mol.
For GATGTGCCGAAAGGCATC (((..(((....)))))) the same measures were 36.1 °C and -8.04 kcal/mol.
Consider TATCTGAAAAGATA (((((....))))), for which, in data set [1], the Tm was 29.8 °C. Besides, in data set [2], the folding enthalpy is -11.5 kcal/mol.
Taken in the same sequence, the figures for GAACCTGGAAACAGGTCC (.(((((....))))).) were 40.9 °C and -15.9 kcal/mol.
Taken in the same sequence, the figures for GTCTTCGAAAGAAGCGAC ((((((....)))..))) were 44.7 °C and -20 kcal/mol.
For CGTTCCGGAAACGGCACG (((.(((....))).))) the same measures were 48.5 °C and -34.9 kcal/mol.
For the sequence GGGAATCGAAAGATACCC (((.(((....))).))), the Tm in data set [1] was found to be 49.6 °C. For the same sequence, the folding enthalpy in data set [2] was -30.1 kcal/mol.
GTGTCGAAAGACAC (((((....))))): in data set [1], the Tm is 68 °C. The folding enthalpy in data set [2] was -25.7 kcal/mol.
GCGTCATCACGC ((((....)))): the Tm in data set [1] was 50.4 °C. For the same sequence, in data set [2], the folding enthalpy was -22.5 kcal/mol.
For TAGCAGAAATGCTA (((((....))))) the same measures were 38.1 °C and -14 kcal/mol.
TGTGGGAAACCACA (((((....))))): in data set [1], the Tm stood at 49.6 °C. Further, the folding enthalpy in data set [2] is -20.5 kcal/mol.
With GACGCCGAAAGGCTGGTC ((((((....)))..))), the Tm in data set [1] is 48 °C. Further, the folding enthalpy in data set [2] is -16.1 kcal/mol.
